# B1: Osa-1-4 twister ribozyme (parent)
# chain: CCGCCUAACACUGCCAAUGCCGGUCCCAAGCCCGGAUAAAAGUGGAGGGGGCGG
# Variants of: B1
# Assay: self-cleavage, relative activity (ratio to wild type); higher = more cleavage; co-transcriptional
# Procedure, shortened: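 Relative activity is the fraction cleaved divided by that of the wild-type ribozyme. The library came from a DNA template for a 54-nucleotide Oryza sativa twister ribozyme, doped at the 48 positions downstream of the cleavage site with 97 % wild-type base and 1 % of each other base. After 2 h of in vitro transcription at 37 °C with co-transcriptional self-cleavage, the RNA was reverse-transcribed with a template-switching oligonucleotide, amplified by PCR and deep-sequenced, and reads with or without upstream sequence gave the cleavage status.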
row,Variant,self-cleavage
1,CCGCCUAACACUGCCAAAGCCGGUCCCAAGCCCAGAUAAAAGUGGAGGGGGCGG,0.73
2,CCGCCUAACACUGCCAACGCCGGUCCCAAGCCCAGAUAAAAGUGGAGGGGGCGG,0.43
3,CCGCCUAACACUGCCAAGGCCGGUCCCAAGCCCAGAUAAAAGUGGAGGGGGCGG,0.71
4,CCGCCUAACACUGCCAAUGCCGGUCCCAAGCCCCGAUAAAAGCGGAGGGGGCGG,0.1
5,CCGCCUAACACUGCCAAUGCCGGUCCCAAGCCCCGAUAAAAGAGGAGGGGGCGG,0.09
6,CCGCCUAACACUGCCAAUGCCGGUCCCAAGCCCCGAUAAAAGGGGAGGGGGCGG,0.07
7,CCGCCUAACACUGCCAAUGCCGGUCCCAAGCCCCGAUAAAAGUGGAGGGCGCGG,0.19
8,CCGCCUAACACUGCCAAUGCCGGUCCCAAGCCCCGAUAAAAGUGGAGGGUGCGG,0.41
9,CCGCCUAACACUGCCAAUGCCGGUCCCAAGCCCCGAUAAAAGUGGAGGGAGCGG,0.23
10,CCGCCUAACACUGCCAAUGCCGGUCCCAAGCCCAGAUAAAAUUGGAGGGGGCGG,0.05
11,CCGCCUAACACUGCCAAUGCCGGUCCCAAGCCCAGAUAAAAAUGGAGGGGGCGG,0.11
12,CCGCCUAACACUGCCAAUGCCGGUCCCAAGCCCAGAUAAAACUGGAGGGGGCGG,0.08
13,CCGCCUAACACUGCCAAUGCCGGUCCCAAGCCCAGAUAAAAGUGGAGGGAGCGG,0.29
14,CCGCCUAACACUGCCAAUGCCGGUCCCAAGCCCAGAUAAAAGUGGAGGGUGCGG,0.83
15,CCGCCUAACACUGCCAAUGCCGGUCCCAAGCCCAGAUAAAAGUGGAGGGCGCGG,0.6
16,CCGCCUAACACUGCCAAUGCCGGUCCCAAGCCCCGAUAAAAGUGGAGGCGGCGG,0.06
17,CCGCCUAACACUGCCAAUGCCGGUCCCAAGCCCCGAUAAAAGUGGAGGUGGCGG,0.07
18,CCGCCUAACACUGCCAAUGCCGGUCCCAAGCCCCGAUAAAAGUGGAGGAGGCGG,0.06
19,CCGCCUAACACUGCCAAUGCCGGUCCCAAGCCCCGAUAAAACUGGAGGGGGCGG,0.09
20,CCGCCUAACACUGCCAAUGCCGGUCCCAAGCCCCGAUAAAAAUGGAGGGGGCGG,0.09
21,CCGCCUAACACUGCCAAUGCCGGUCCCAAGCCCCGAUAAAAUUGGAGGGGGCGG,0.04
22,CCGCCUAACACUGCCAAUGCCGGUCCCAAGCCCAGACAAAAGUGGAGGGGGCGG,0.89
23,CCGCCUAACACUGCCAAUGCCGGUCCCAAGCCCAGAGAAAAGUGGAGGGGGCGG,0.88
24,CCGCCUAACACUGCCAAUGCCGGUCCCAAGCCCAGAAAAAAGUGGAGGGGGCGG,0.88
25,CCGCCUAACACUGCCAAUGCCGGUCCCAAGCCCCAAUAAAAGUGGAGGGGGCGG,0.39

row,Variant,self-cleavage
1,CCGCCUAACACUGCCAAUGCCGGUCCCAAGCCCCCAUAAAAGUGGAGGGGGCGG,0.11
2,CCGCCUAACACUGCCAAUGCCGGUCCCAAGCCCCUAUAAAAGUGGAGGGGGCGG,0.28
3,CCGCCUAACACUGCCAAUGCCGGUCCCAAGCCCAGAUAAAAGUGGAGAGGGCGG,0.08
4,CCGCCUAACACUGCCAAUGCCGGUCCCAAGCCCAGAUAAAAGUGGAGUGGGCGG,0.06
5,CCGCCUAACACUGCCAAUGCCGGUCCCAAGCCCAGAUAAAAGUGGAGCGGGCGG,0.08
6,CCGCCUAACACUGCCAAUGCCGGUCCCAAGCCCCGAUAAAAGUGGAGGGGGCAG,0.09
7,CCGCCUAACACUGCCAAUGCCGGUCCCAAGCCCCGAUAAAAGUGGAGGGGGCCG,0.09
8,CCGCCUAACACUGCCAAUGCCGGUCCCAAGCCCCGAUAAAAGUGGAGGGGGCUG,0.07
9,CCGCCUAACACUGCCAAUGCCGGUCCCAAGCCCAGAUAAAAGUGGAGGAGGCGG,0.13
10,CCGCCUAACACUGCCAAUGCCGGUCCCAAGCCCAGAUAAAAGUGGAGGCGGCGG,0.07
11,CCGCCUAACACUGCCAAUGCCGGUCCCAAGCCCAGAUAAAAGUGGAGGUGGCGG,0.1
12,CCGCCUAACACUGCCAAUGCCGGUCCCAAGCCCAGAUAAAAGUGCAGGGGGCGG,0.06
13,CCGCCUAACACUGCCAAUGCCGGUCCCAAGCCCAGAUAAAAGUGAAGGGGGCGG,0.15
14,CCGCCUAACACUGCCAAUGCCGGUCCCAAGCCCAGAUAAAAGUGUAGGGGGCGG,0.09
15,CCGCCUAACACUGCCAAUGCCGGUCCCAAGCCCCGAUAAAAGUGGAGAGGGCGG,0.06
16,CCGCCUAACACUGCCAAUGCCGGUCCCAAGCCCCGAUAAAAGUGGAGUGGGCGG,0.05
17,CCGCCUAACACUGCCAAUGCCGGUCCCAAGCCCCGAUAAAAGUGGAGCGGGCGG,0.05
18,CCGCCUAACACUGCCAAUGCCGGUCCCAAGCCCCGAUAAAAGUUGAGGGGGCGG,0.16
19,CCGCCUAACACUGCCAAUGCCGGUCCCAAGCCCCGAUAAAAGUAGAGGGGGCGG,0.2
20,CCGCCUAACACUGCCAAUGCCGGUCCCAAGCCCCGAUAAAAGUCGAGGGGGCGG,0.14
21,CCGCCUAACACUGCCAAUGCCGGUCCCAAGCCCCGACAAAAGUGGAGGGGGCGG,0.65
22,CCGCCUAACACUGCCAAUGCCGGUCCCAAGCCCCGAGAAAAGUGGAGGGGGCGG,0.66
23,CCGCCUAACACUGCCAAUGCCGGUCCCAAGCCCCGAAAAAAGUGGAGGGGGCGG,0.6
24,CCGCCUAACACUGCCAAUGCCGGUCCCAAGCCCCGAUAAAAGUGAAGGGGGCGG,0.05
25,CCGCCUAACACUGCCAAUGCCGGUCCCAAGCCCCGAUAAAAGUGCAGGGGGCGG,0.06

row,Variant,self-cleavage
1,CCGCCUAACACUGCCAAUGCCGGUCCCAAGCCCCGAUAAAAGUGUAGGGGGCGG,0.06
2,CCGCCUAACACUGCCAAUGCCGGUCCCAAGCCCCGAUAAAAGUGGAGGGGACGG,0.1
3,CCGCCUAACACUGCCAAUGCCGGUCCCAAGCCCCGAUAAAAGUGGAGGGGUCGG,0.06
4,CCGCCUAACACUGCCAAUGCCGGUCCCAAGCCCCGAUAAAAGUGGAGGGGCCGG,0.06
5,CCGCCUAACACUGCCAAUGCCGGUCCCAAGCCCAGAUAAAAGUGGAGGGGGCCG,0.05
6,CCGCCUAACACUGCCAAUGCCGGUCCCAAGCCCAGAUAAAAGUGGAGGGGGCUG,0.13
7,CCGCCUAACACUGCCAAUGCCGGUCCCAAGCCCAGAUAAAAGUGGAGGGGGCAG,0.49
8,CCGCCUAACACUGCCAAUGCCGGUCCCAAGCCCAGAUAAAAGUCGAGGGGGCGG,0.58
9,CCGCCUAACACUGCCAAUGCCGGUCCCAAGCCCAGAUAAAAGUAGAGGGGGCGG,0.69
10,CCGCCUAACACUGCCAAUGCCGGUCCCAAGCCCAGAUAAAAGUUGAGGGGGCGG,0.58
11,CCGCCUAACACUGCCAAUGCCGGACCCAAGCCCAGAUAAAAGUGGAGGGGGCGG,0.18
12,CCGCCUAACACUGCCAAUGCCGGGCCCAAGCCCAGAUAAAAGUGGAGGGGGCGG,0.03
13,CCGCCUAACACUGCCAAUGCCGGCCCCAAGCCCAGAUAAAAGUGGAGGGGGCGG,0.06
14,CCGCCUAACACUGCCAAUGCCGGUCCCAAGCCCCGAUAAAAGUGGAGGGGGCGU,0.25
15,CCGCCUAACACUGCCAAUGCCGGUCCCAAGCCCCGAUAAAAGUGGAGGGGGCGC,0.16
16,CCGCCUAACACUGCCAAUGCCGGUCCCAAGCCCCGAUAAAAGUGGAGGGGGCGA,0.15
17,CCGCCUAACACUGCCAAAGCCGGUCCCAAGCCCCGAUAAAAGUGGAGGGGGCGG,0.43
18,CCGCCUAACACUGCCAACGCCGGUCCCAAGCCCCGAUAAAAGUGGAGGGGGCGG,0.36
19,CCGCCUAACACUGCCAAGGCCGGUCCCAAGCCCCGAUAAAAGUGGAGGGGGCGG,0.15
20,CCGCCUAACACUGCCAAUGCCGGUCCCAAGCCCAGAUAAAAGUGGAGGGGGCGA,0.64
21,CCGCCUAACACUGCCAAUGCCGGUCCCAAGCCCAGAUAAAAGUGGAGGGGGCGU,0.7
22,CCGCCUAACACUGCCAAUGCCGGUCCCAAGCCCAGAUAAAAGUGGAGGGGGCGC,0.7
23,CCGCCUAACACGGCCAAUGCCGGUCCCAAGCCCAGAUAAAAGUGGAGGGGGCGG,0.07
24,CCGCCUAACACCGCCAAUGCCGGUCCCAAGCCCAGAUAAAAGUGGAGGGGGCGG,0.19
25,CCGCCUAACACAGCCAAUGCCGGUCCCAAGCCCAGAUAAAAGUGGAGGGGGCGG,0.23

row,Variant,self-cleavage
1,CCGCCUAACACUGCCAAUGCCGGUCCCAAGCCCCGAUAAAAGUGGACGGGGCGG,0.05
2,CCGCCUAACACUGCCAAUGCCGGUCCCAAGCCCCGAUAAAAGUGGAUGGGGCGG,0.06
3,CCGCCUAACACUGCCAAUGCCGGUCCCAAGCCCCGAUAAAAGUGGAAGGGGCGG,0.07
4,CCGCCUAACACAGCCAAUGCCGGUCCCAAGCCCCGAUAAAAGUGGAGGGGGCGG,0.1
5,CCGCCUAACACGGCCAAUGCCGGUCCCAAGCCCCGAUAAAAGUGGAGGGGGCGG,0.08
6,CCGCCUAACACCGCCAAUGCCGGUCCCAAGCCCCGAUAAAAGUGGAGGGGGCGG,0.1
7,CCGCCUAACACUGCCAAUGCCGGUCCCAAGCCCUCAUAAAAGUGGAGGGGGCGG,0.31
8,CCGCCUAACACUGCCAAUGCCGGUCCCAAGCCCUAAUAAAAGUGGAGGGGGCGG,0.6
9,CCGCCUAACACUGCCAAUGCCGGUCCCAAGCCCAGAUAAAAGUGGAGGGGCCGG,0.06
10,CCGCCUAACACUGCCAAUGCCGGUCCCAAGCCCAGAUAAAAGUGGAGGGGUCGG,0.1
11,CCGCCUAACACUGCCAAUGCCGGUCCCAAGCCCAGAUAAAAGUGGAGGGGACGG,0.15
12,CCGCCUAACACUGCCAAUGCCGGUCCCAAGCCCCGAUAAAAGUGGAGGGGGCGG,0.71
13,CCGCCUAACACUGCCAAUGCCGGUCCCAAGCCCUGAUAAAAGUGGAGGGGGCGG,0.82
14,CCGCCUAACACUGCCAAUGCCGGUCCCAAGCCCAGAUAAAAGUGGAUGGGGCGG,0.1
15,CCGCCUAACACUGCCAAUGCCGGUCCCAAGCCCAGAUAAAAGUGGAAGGGGCGG,0.13
16,CCGCCUAACACUGCCAAUGCCGGUCCCAAGCCCAGAUAAAAGUGGACGGGGCGG,0.08
17,CCGCCUAACACUGCCAAUGCCGGUCCCAAGCCCAGAUAAAAGCGGAGGGGGCGG,0.19
18,CCGCCUAACACUGCCAAUGCCGGUCCCAAGCCCAGAUAAAAGGGGAGGGGGCGG,0.1
19,CCGCCUAACACUGCCAAUGCCGGUCCCAAGCCCAGAUAAAAGAGGAGGGGGCGG,0.22
20,CCGCCUAACACUGCCAAUGCCGGCCCCAAGCCCCGAUAAAAGUGGAGGGGGCGG,0.06
21,CCGCCUAACACUGCCAAUGCCGGACCCAAGCCCCGAUAAAAGUGGAGGGGGCGG,0.07
22,CCGCCUAACACUGCCAAUGCCGGGCCCAAGCCCCGAUAAAAGUGGAGGGGGCGG,0.02
